# Reference: ChEMBL document CHEMBL1122333, “Synthesis and biological activities of the Z isomers of carbapenem antibiotics” (J Med Chem, 1983)
# How the values were obtained:
# [1] = test system: Serratia marcescens; assay: beta-lactamase inhibitory activity of the 5,6-cis-carbapenem antibiotic on cephalosporinase against Serratia marcescens TN81; format: functional, organism-based, serratia marcesc; conditions: for IC50: Serratia marcescens, read-out: I50
# [2] = test system: Proteus vulgaris; assay: beta-lactamase inhibitory activity of the 5,6-cis-carbapenem antibiotic on cephalosporinase against Proteus vulgaris GN4413; format: functional, organism-based; conditions: for IC50: Proteus vulgaris, read-out: I50
# [3] = test system: Klebsiella pneumoniae; assay: Tested for beta-lactamase inhibitory activity of the 5,6-cis-carbapenem antibiotic on penicillinase against Klebsiella pneumoniae TN1698; format: functional, organism-based; conditions: for IC50: Klebsiella pneumoniae, read-out: I50
# [4] = tested for minimum inhibitory concentration against […] 12486 on ampicillin at a concentration of 0.1 ug/mL into the agar plate; format: functional
# [5] = test system: Klebsiella pneumoniae; assay: Tested for minimum inhibitory concentration against Klebsiella pneumoniae TN1655 on ampicillin at a concentration of 0.1 ug/mL into the agar plate; format: functional
# [6] = (§1) Half-life of 10% mouse kidney homogenate is tested; format: ADME; conditions: 10% mouse kidney homogenate
# Summary of the method: (§2)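 Carbapenem at 50 μg/mL incubated in 10% mouse kidney homogenate at 30 °C to assess stability to mouse renal enzyme(s).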
# [7] = test system: Proteus vulgaris; assay: Minimum inhibitory concentration against Proteus vulgaris GN4815 on cefotiam at a concentration of 0.1 ug/mL into the agar plate
# [8] = test system: Staphylococcus aureus; assay: Tested for beta-lactamase inhibitory activity of the 5,6-cis-carbapenem antibiotic on penicillinase against Staphylococcus aureus 1840; format: functional, organism-based; conditions: read-out: I50
# [9] = test system: Escherichia coli; assay: Tested for inhibition of intraperitoneal infection against Escherichia coli O-111; format: functional
# Summary of the method: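 Protection assay run in Slc:ICR mice. ED50 was calculated by the Reed and Muench method from survival recorded 5 days after infection.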
# [10] = test system: Proteus vulgaris; assay: tested for minimum inhibitory concentration against Proteus vulgaris GN4815 on cefotiam at a concentration of 0.1 ug/mL into the agar plate
# [11] = test system: Staphylococcus aureus; assay: Tested for minimum inhibitory concentration against Staphylococcus aureus 1840 on ampicillin at a concentration of 0.1 ug/mL into the agar plate; format: functional
# [12] = test system: Klebsiella pneumoniae; assay: Tested for minimum inhibitory concentration against Klebsiella pneumoniae TN1655 on ampicillin at a concentration of 0.1 ug/mL into the agar plate
# [13] = test system: Serratia marcescens; assay: Tested for minimum inhibitory concentration against Serratia marcescens 12648 on cefotiam at a concentration of 0.1 ug/mL into the agar plate
# [14] = test system: Morganella morganii; assay: Tested for minimum inhibitory concentration against […] IFO 3168; format: functional
# Summary of the method: (§3)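 Agar dilution MIC on Trypticase soy agar. Each plate was inoculated with one loopful of a 10^8 cfu/mL bacterial suspension.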
# [15] = test system: Proteus mirabilis; assay: Tested for minimum inhibitory concentration against […] IFO 3849; format: functional; summary of the method: as §3
# [16] = test system: Staphylococcus aureus; assay: Tested for minimum inhibitory concentration against Staphylococcus aureus 308 A-1; format: functional; summary of the method: as §3
# [17] = test system: Proteus vulgaris; assay: Tested for minimum inhibitory concentration against Proteus vulgaris IFO 3988; format: functional
# Summary of the method: (§4)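 MIC by agar dilution on Trypticase soy agar. Inoculum was one loopful of a 10^8 cfu/mL bacterial suspension.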
# [18] = test system: Escherichia coli; assay: Tested for minimum inhibitory concentration against Escherichia coli T-7; format: functional; summary of the method: as §3
# [19] = test system: Enterobacter cloacae; assay: Tested for minimum inhibitory concentration against […] IFO 12937; format: functional; summary of the method: as §3
# [20] = species: Mus musculus; assay: as §1; format: ADME; conditions: in vitro; summary of the method: as §2
# [21] = test system: Citrobacter freundii; assay: Tested for minimum inhibitory concentration against […] IFO 12681; format: functional; summary of the method: as §3
# [22] = test system: Klebsiella pneumoniae; assay: Tested for minimum inhibitory concentration against Klebsiella pneumoniae DT; format: functional; summary of the method: as §3
# [23] = test system: Serratia marcescens; assay: Tested for minimum inhibitory concentration against Serratia marcescens IFO 12648; format: functional; summary of the method: as §3
# [24] = test system: Acinetobacter calcoaceticus; assay: Minimum inhibitory concentration against Acinetobacter calcoacet IFO 13006; format: functional; summary of the method: as §4
# [25] = test system: Pseudomonas aeruginosa; assay: Tested for minimum inhibitory concentration against Pseudomonas aeruginosa IFO 3455; format: functional; summary of the method: as §3
# [26] = test system: Proteus vulgaris; assay: Tested for minimum inhibitory concentration against Proteus vulgaris GN4815 on cefotiam at a concentration of 0.1 ug/mL into the agar plate
# [27] = test system: Escherichia coli; assay: Tested for minimum inhibitory concentration against Escherichia coli O-111; format: functional; summary of the method: as §4
# [28] = Escherichia coli, ip, read-out: ED50
# [29] = Pseudomonas aeruginosa, IFO 3455, read-out: MIC
# [30] = Acinetobacter calcoaceticus, IFO 13006, read-out: MIC
Structure (SMILES),IC50 [1],IC50 [2],IC50 [3],MIC [5],half-life [6],MIC [7],IC50 [8],"ED50 [9, 28]",MIC [11],MIC [13],further results
CC(=O)N/C=C\SC1=C(C(=O)[O-])N2C(=O)[C@@H](C(C)OS(=O)(=O)[O-])[C@H]2C1.[Na+].[Na+] (some centres undefined),0.001 µg/mL,0.00035 µg/mL,1.8 ng/mL,25 µg/mL,42 min,1.56 µg/mL,0.014 µg/mL,> 50 mg/kg,,,MIC [4]: 12.5 µg/mL
CC(=O)N/C=C\[S+]([O-])C1=C(C(=O)[O-])N2C(=O)[C@@H](C(C)O)[C@H]2C1.[Na+] (some centres undefined),0.00029 µg/mL,0.019 µg/mL,2.4 ng/mL,,,,0.00055 µg/mL,,6.25 µg/mL,,MIC [10]: 400 µg/mL; MIC [12]: 100 µg/mL
CC(=O)N/C=C\SC1=C(C(=O)[O-])N2C(=O)[C@@H](C(C)(C)OS(=O)(=O)[O-])[C@H]2C1.[Na+].[Na+],0.051 µg/mL,0.0038 µg/mL,28 ng/mL,50 µg/mL,19 min,1.56 µg/mL,1 µg/mL,> 50 mg/kg,50 µg/mL,25 µg/mL,
CC(=O)N/C=C\SC1=C(C(=O)[O-])N2C(=O)[C@@H](C(C)(C)O)[C@H]2C1.[Na+],0.0053 µg/mL,0.017 µg/mL,220 ng/mL,100 µg/mL,19 min,25 µg/mL,,> 50 mg/kg,12.5 µg/mL,12.5 µg/mL,
CC(=O)N/C=C\[S+]([O-])C1=C(C(=O)[O-])N2C(=O)[C@@H](C(C)(C)O)[C@H]2C1.[Na+] (stereo in doubt; 22),,,,,,,0.59 µg/mL,,,,MIC [14]: 100 µg/mL; MIC [15]: 50 µg/mL; I50 [1]: 3.3 ng/mL; I50 [2]: 14 ng/mL; MIC [16]: 3.13 µg/mL; MIC [17]: 100 µg/mL; MIC [18]: 25 µg/mL; I50 [3]: 110 ng/mL; MIC [19]: 50 µg/mL; T1/2 [20]: > 250 min; MIC [21]: 12.5 µg/mL; MIC [22]: 12.5 µg/mL; MIC [23]: 25 µg/mL
CC(=O)N/C=C/[S+]([O-])C1=C(C(=O)[O-])N2C(=O)[C@@H](C(C)(C)O)[C@H]2C1.[Na+] (stereo in doubt; 20),0.00078 µg/mL,0.0028 µg/mL,80 ng/mL,,,,0.54 µg/mL,28.1 mg/kg,,,MIC [14]: 25 µg/mL; MIC [15]: 12.5 µg/mL; MIC [16]: 3.13 µg/mL; MIC [17]: 12.5 µg/mL; MIC [18]: 25 µg/mL; MIC [19]: 25 µg/mL; MIC [24]: 12.5 µg/mL; MIC [25]: 25 µg/mL; MIC [21]: 3.13 µg/mL
CC(=O)N/C=C/SC1=C(C(=O)[O-])N2C(=O)[C@@H](C(C)(C)O)[C@H]2C1.[Na+],,,,,8 min,,,> 50 mg/kg,,,
CC(=O)[N-]/C=C/SC1=C(C(=O)[O-])N2C(=O)[C@@H](C(C)O)[C@H]2C1.[Na+].[Na+] (some centres undefined),0.0011 µg/mL,1.5 µg/mL,320 ng/mL,100 µg/mL,40 min,,0.065 µg/mL,17.7 mg/kg,1.56 µg/mL,25 µg/mL,MIC [26]: 400 µg/mL
CC(=O)N/C=C/[S+]([O-])C1=C(C(=O)[O-])N2C(=O)[C@@H](C(C)(C)OS(=O)(=O)[O-])[C@H]2C1.[Na+].[Na+] (some centres undefined),,0.00037 µg/mL,5.2 ng/mL,6.25 µg/mL,37 min,1.56 µg/mL,0.21 µg/mL,> 100 mg/kg,,6.25 µg/mL,"I50 [1]: 55 ng/mL; MIC ([23]; Serratia marcescens, IFO 12648, read-out: MIC): 12.5 µg/mL"
CC(=O)N/C=C/SC1=C(C(=O)[O-])N2C(=O)[C@@H](C(C)(C)OS(=O)(=O)[O-])[C@H]2C1.[Na+].[Na+],,,,,7 min,,,> 50 mg/kg,,,
CC(=O)N/C=C/SC1=C(C(=O)[O-])N2C(=O)[C@@H](C(C)OS(=O)(=O)[O-])[C@H]2C1.[Na+].[Na+] (some centres undefined),,,,,21 min,,,> 50 mg/kg,,,"MIC [25, 29]: 3.13 µg/mL"
CC(=O)N/C=C/SC1=C(C(=O)[O-])N2C(=O)[C@@H](C(C)O)[C@H]2C1.[Na+] (some centres undefined),,,,,12 min,,,> 50 mg/kg,,,"MIC ([17]; Proteus vulgaris, IFO 3988, read-out: MIC): 3.13 µg/mL; MIC ([27]; Escherichia coli, read-out: MIC): 0.39 µg/mL; MIC [24, 30]: 3.13 µg/mL; MIC [25, 29]: 100 µg/mL"
CC(=O)N/C=C\[S+]([O-])C1=C(C(=O)[O-])N2C(=O)[C@@H](C(C)(C)O)[C@H]2C1.[Na+] (stereo in doubt; 11),,,,3.13 µg/mL,,,,,6.25 µg/mL,12.5 µg/mL,"MIC [14]: 12.5 µg/mL; MIC [15]: 12.5 µg/mL; I50 [1]: 0.34 ng/mL; I50 [2]: 1.1 ng/mL; MIC [17]: 25 µg/mL; I50 [3]: 3.8 ng/mL; MIC [27]: <0.1 µg/mL; MIC [24, 30]: 50 µg/mL; MIC [22]: 3.13 µg/mL; MIC [23]: 3.13 µg/mL"
CC(=O)N/C=C\[S+]([O-])C1=C(C(=O)[O-])N2C(=O)[C@@H](C(C)(C)OS(=O)(=O)[O-])[C@H]2C1.[Na+].[Na+] (some centres undefined),0.018 µg/mL,0.00055 µg/mL,1 ng/mL,3.13 µg/mL,,0.78 µg/mL,0.24 µg/mL,> 50 mg/kg,50 µg/mL,12.5 µg/mL,
CC(=O)N/C=C/[S+]([O-])C1=C(C(=O)[O-])N2C(=O)[C@@H](C(C)(C)O)[C@H]2C1.[Na+] (stereo in doubt; 2),,,,,,,,,,,MIC [17]: 3.13 µg/mL; MIC [27]: <0.1 µg/mL; MIC [21]: 0.2 µg/mL; ED50 [9]: 20 mg/kg
CC(=O)N/C=C\[S+]([O-])C1=C(C(=O)[O-])N2C(=O)[C@@H](C(C)OS(=O)(=O)[O-])[C@H]2C1.[Na+].[Na+] (some centres undefined),0.00034 µg/mL,0.00016 µg/mL,0.08 ng/mL,,,50 µg/mL,0.0034 µg/mL,,50 µg/mL,25 µg/mL,
